# ChEMBL document CHEMBL5303300, “EUbOPEN Chemogenomics Library - Multiplex” (2023)
# Several values for one entry are separate records, joined by “and”; a condition that tells them apart may be missing. Identical values can stand only once.
# Assays:
# [1] = test system: Fibroblast; experiment: Multiplex assay against human fibroblast; format: toxicity, cell-based; details: number of replicates 2
# Outline: (§1)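 Live cells carried four stains from seeding: Hoechst33342, BioTracker Green Microtubule Cytoskeleton Dye, MitoTracker Red and Annexin V Alexa Fluor 680. They were imaged on a CQ1 microscope at 37°C and 5% CO2 after compound addition. Using CellPathfinder machine-learning gating, cells were split into Hoechst high-intensity objects or normal cells, normal cells into healthy, pyknosed or fragmented nuclei, and pyknosed cells into mitotic or apoptotic; tubulin, mitochondrial-mass and membrane-permeability phenotypes are per cents of healthy-nucleus cells.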
# [2] = test system: U2OS; experiment: Multiplex assay against U2OS; format: toxicity, cell-based; details: human, number of replicates 2; outline: as §1
# [3] = 12 h, 1 µM, compound concentration 1 uM
# [4] = 12 h, 10 µM, compound concentration 10 uM
# [5] = 24 h, 1 µM, compound concentration 1 uM
# [6] = 24 h, 10 µM, compound concentration 10 uM
# [7] = 48 h, 1 µM, compound concentration 1 uM
# [8] = 48 h, 10 µM, compound concentration 10 uM
compound,measurement,setting,value
Cn1c(Nc2c(Cl)cccc2Cl)nc2ccc3nc[nH]c(=O)c3c21,Population Apoptotic (%),[1]; [3],43% and 47%
same,Population Fragmented Nuclei (%),[1]; [3],10% and 5%
same,Population Healthy Nuclei (%),[1]; [3],56% and 67%
same,Population Hoechst High Intensity Objects (%),[1]; [3],0%
same,Population Membrane Permeable-Phenotype (%),[1]; [3],10% and 6%
same,Population Mitochondria Different-Phenotype (%),[1]; [3],1% and 2%
same,Population Mitotic Cells (%),[1]; [3],56% and 52%
same,Population Normal (%),[1]; [3],100%
same,Population Pyknosed Nuclei (%),[1]; [3],32% and 26%
same,Population Tubulin-Different-Phenotype (%),[1]; [3],11% and 14%
same,Total Cell Count,[1]; [3],169 and 189
same,Population Apoptotic (%),[1]; [4],40% and 37%
same,Population Fragmented Nuclei (%),[1]; [4],8% and 17%
same,Population Healthy Nuclei (%),[1]; [4],62% and 69%
same,Population Hoechst High Intensity Objects (%),[1]; [4],0%
same,Population Membrane Permeable-Phenotype (%),[1]; [4],10% and 5%
same,Population Mitochondria Different-Phenotype (%),[1]; [4],4% and 3%
same,Population Mitotic Cells (%),[1]; [4],59% and 62%
same,Population Normal (%),[1]; [4],100%
same,Population Pyknosed Nuclei (%),[1]; [4],28% and 12%
same,Population Tubulin-Different-Phenotype (%),[1]; [4],18% and 23%
same,Total Cell Count,[1]; [4],156 and 195
same,Population Apoptotic (%),[1]; [5],53% and 47%
same,Population Fragmented Nuclei (%),[1]; [5],8% and 10%
same,Population Healthy Nuclei (%),[1]; [5],54% and 57%
same,Population Hoechst High Intensity Objects (%),[1]; [5],0%
same,Population Membrane Permeable-Phenotype (%),[1]; [5],12% and 11%
same,Population Mitochondria Different-Phenotype (%),[1]; [5],1% and 3%
same,Population Mitotic Cells (%),[1]; [5],46% and 52%
same,Population Normal (%),[1]; [5],100%
same,Population Pyknosed Nuclei (%),[1]; [5],36% and 32%
same,Population Tubulin-Different-Phenotype (%),[1]; [5],10% and 18%
same,Total Cell Count,[1]; [5],152 and 202
same,Population Apoptotic (%),[1]; [6],43% and 41%
same,Population Fragmented Nuclei (%),[1]; [6],16% and 14%
same,Population Healthy Nuclei (%),[1]; [6],54% and 72%
same,Population Hoechst High Intensity Objects (%),[1]; [6],0%
same,Population Membrane Permeable-Phenotype (%),[1]; [6],9% and 6%
same,Population Mitochondria Different-Phenotype (%),[1]; [6],3% and 1%
same,Population Mitotic Cells (%),[1]; [6],56% and 58%
same,Population Normal (%),[1]; [6],100%
same,Population Pyknosed Nuclei (%),[1]; [6],28% and 13%
same,Population Tubulin-Different-Phenotype (%),[1]; [6],19% and 11%
same,Total Cell Count,[1]; [6],152 and 183
same,Population Apoptotic (%),[1]; [7],59% and 61%
same,Population Fragmented Nuclei (%),[1]; [7],15% and 14%
same,Population Healthy Nuclei (%),[1]; [7],55% and 62%
same,Population Hoechst High Intensity Objects (%),[1]; [7],2% and 0%
same,Population Membrane Permeable-Phenotype (%),[1]; [7],17% and 10%
same,Population Mitochondria Different-Phenotype (%),[1]; [7],2%
same,Population Mitotic Cells (%),[1]; [7],40% and 38%
same,Population Normal (%),[1]; [7],97% and 100%
same,Population Pyknosed Nuclei (%),[1]; [7],29% and 23%
same,Population Tubulin-Different-Phenotype (%),[1]; [7],17% and 13%
same,Total Cell Count,[1]; [7],128 and 187
same,Population Apoptotic (%),[1]; [8],94% and 87%
same,Population Fragmented Nuclei (%),[1]; [8],18%
same,Population Healthy Nuclei (%),[1]; [8],26% and 35%
same,Population Hoechst High Intensity Objects (%),[1]; [8],0%
same,Population Mitochondria Different-Phenotype (%),[1]; [8],0%
same,Population Mitotic Cells (%),[1]; [8],5% and 12%
same,Population Normal (%),[1]; [8],100%
same,Population Pyknosed Nuclei (%),[1]; [8],54% and 46%
same,Population Tubulin-Different-Phenotype (%),[1]; [8],37% and 16%
same,Total Cell Count,[1]; [8],131 and 170
same,Population Apoptotic (%),[2]; [3],40% and 66%
same,Population Healthy Nuclei (%),[2]; [3],64% and 87%
same,Population Hoechst High Intensity Objects (%),[2]; [3],0%
same,Population Membrane Permeable-Phenotype (%),[2]; [3],0% and 1%
same,Population Mitochondria Different-Phenotype (%),[2]; [3],0%
same,Population Mitotic Cells (%),[2]; [3],60% and 33%
same,Population Normal (%),[2]; [3],100%
same,Population Pyknosed Nuclei (%),[2]; [3],10% and 7%
same,Population Tubulin-Different-Phenotype (%),[2]; [3],100% and 96%
same,Population Apoptotic (%),[2]; [4],66% and 52%
same,Population Healthy Nuclei (%),[2]; [4],59% and 84%
same,Population Hoechst High Intensity Objects (%),[2]; [4],0%
same,Population Membrane Permeable-Phenotype (%),[2]; [4],0% and 1%
same,Population Mitochondria Different-Phenotype (%),[2]; [4],0% and 1%
same,Population Mitotic Cells (%),[2]; [4],33% and 47%
same,Population Normal (%),[2]; [4],100% and 99%
same,Population Pyknosed Nuclei (%),[2]; [4],11% and 10%
same,Population Tubulin-Different-Phenotype (%),[2]; [4],56% and 81%
same,Population Apoptotic (%),[2]; [5],50% and 53%
same,Population Healthy Nuclei (%),[2]; [5],62% and 87%
same,Population Hoechst High Intensity Objects (%),[2]; [5],0%
same,Population Membrane Permeable-Phenotype (%),[2]; [5],0% and 2%
same,Population Mitochondria Different-Phenotype (%),[2]; [5],2% and 0%
same,Population Mitotic Cells (%),[2]; [5],50% and 46%
same,Population Normal (%),[2]; [5],100%
same,Population Pyknosed Nuclei (%),[2]; [5],10% and 8%
same,Population Tubulin-Different-Phenotype (%),[2]; [5],100% and 95%
